Test results from BindingDB's records for doi:10.1021/jm970730q (Tulane University School of Medicine, 1998).
Positions of bridges follow the written chain, without caps; N, C: chain ends. Non-standard residues stand in square brackets, D forms with d. Residues, ends and D or L forms follow the SMILES beside them. Dip = N[C@H](C(=O)O)C(c1ccccc1)c1ccccc1; 2Nal = N[C@@H](Cc1ccc2ccccc2c1)C(=O)O; 3Pal = N[C@@H](Cc1cccnc1)C(=O)O

Key:
[1] = target: Somatostatin receptor type 1 (Homo sapiens, UniProt P30872); assay: Binding affinity towards cloned human somatostatin 1 (hsst) receptor
Sequence of Somatostatin receptor type 1 (P30872 whole entry): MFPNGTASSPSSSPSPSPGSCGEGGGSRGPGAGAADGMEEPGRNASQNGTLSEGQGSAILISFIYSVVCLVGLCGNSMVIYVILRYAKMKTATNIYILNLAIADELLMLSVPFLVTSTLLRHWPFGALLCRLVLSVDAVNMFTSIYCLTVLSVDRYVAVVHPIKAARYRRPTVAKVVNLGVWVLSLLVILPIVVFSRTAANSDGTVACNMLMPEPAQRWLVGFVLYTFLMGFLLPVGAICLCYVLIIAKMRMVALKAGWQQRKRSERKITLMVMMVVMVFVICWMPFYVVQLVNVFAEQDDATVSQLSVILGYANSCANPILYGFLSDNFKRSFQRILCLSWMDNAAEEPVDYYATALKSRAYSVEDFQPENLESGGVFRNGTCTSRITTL
In short: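 Membranes from CHO-K1 cells stably transfected with the human receptor subtype (calcium phosphate transfection, G418 selection), homogenised and washed in Tris-HCl. Separated by filtration on PEI-soaked GF/C filters; nonspecific binding with 1.0 µM SRIF.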

[2] = target: Somatostatin receptor type 4 (Homo sapiens, UniProt P31391); assay: Binding affinity towards cloned human somatostatin 4 (hsst) receptor
Sequence of Somatostatin receptor type 4 (P31391 whole entry): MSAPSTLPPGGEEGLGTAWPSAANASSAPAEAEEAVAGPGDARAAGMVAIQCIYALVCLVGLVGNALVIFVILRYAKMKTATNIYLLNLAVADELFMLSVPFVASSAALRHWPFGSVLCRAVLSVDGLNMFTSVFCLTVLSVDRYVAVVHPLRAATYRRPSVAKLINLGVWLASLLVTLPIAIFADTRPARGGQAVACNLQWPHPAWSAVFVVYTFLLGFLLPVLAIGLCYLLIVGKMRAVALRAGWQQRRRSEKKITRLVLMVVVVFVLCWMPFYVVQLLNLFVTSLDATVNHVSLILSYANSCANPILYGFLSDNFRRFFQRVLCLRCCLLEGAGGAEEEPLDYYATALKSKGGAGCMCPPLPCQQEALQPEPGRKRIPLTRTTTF

SMILES | IC50 [1] [µM] | IC50 [2] [µM]
CC(C)[C@@H]1NC(=O)[C@H](CCCCN)NC(=O)[C@@H](Cc2c[nH]c3ccccc23)NC(=O)[C@H](Cc2c[nH]cn2)NC(=O)[C@H](NC(=O)[C@@H](N)C(c2ccccc2)c2ccccc2)CSSC[C@@H](C(=O)N[C@H](C(N)=O)C(c2ccccc2)c2ccccc2)NC1=O [H-Dip-cyclo[DCys-His-DTrp-Lys-Val-Cys]-Dip-NH2] (H-[Dip][dC]H[dW]KVC[Dip]-NH2; disulfide 2-7) | 1 | –
CC(C)[C@@H]1NC(=O)[C@H](CCCCN)NC(=O)[C@@H](Cc2c[nH]c3ccccc23)NC(=O)[C@H](Cc2c[nH]cn2)NC(=O)[C@H](NC(=O)[C@@H](N)C(c2ccccc2)c2ccccc2)CSSC[C@@H](C(=O)N[C@@H](Cc2ccc3ccccc3c2)C(N)=O)NC1=O [H-Dip-cyclo[DCys-His-DTrp-Lys-Val-Cys]-Nal-NH2] (H-[Dip][dC]H[dW]KVC[2Nal]-NH2; disulfide 2-7) | – | 1
CC(C)[C@@H]1NC(=O)[C@H](CCCCN)NC(=O)[C@@H](Cc2c[nH]c3ccccc23)NC(=O)[C@H](Cc2cccnc2)NC(=O)[C@H](NC(=O)[C@@H](N)C(c2ccccc2)c2ccccc2)CSSC[C@@H](C(=O)N[C@H](C(N)=O)C(c2ccccc2)c2ccccc2)NC1=O [H-Dip-cyclo[DCys-Pal-DTrp-Lys-Val-Cys]-Dip-NH2] (H-[Dip][dC][3Pal][dW]KVC[Dip]-NH2; disulfide 2-7) | 1 | 1
